The results in this text go back to ChEMBL document CHEMBL1140733, “Comprehensive study of sansalvamide A derivatives and their structure-activity relationships against drug-resistant colon cancer cell lines” (J Med Chem, 2008).

Test [1] concerns HCT-116. Briefly: Cytotoxicity against multidrug-resistant human HCT116 cells at 1 uM by thymidine incorporation assay. In kind it is functional. A digest of the protocol: (§1)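 HCT-116 cells were grown in IMDM and HCT-15 in RPMI 1640, each with L-glutamine, 10% FBS and penicillin-streptomycin, at 3000 cells/well. Compound was applied at 1 µM in 1% DMSO for 72 h total, with 3H-thymidine added for the final 16 h. Percent growth inhibition versus DMSO controls was scintillation-counted, averaging three wells in each of three assays.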

In test [2] the test system is HCT-15. Briefly: Cytotoxicity against multidrug-resistant human HCT15 cells at 1 uM by thymidine incorporation assay. In kind it is functional. A digest of the protocol: as §1

Each structure is given as a SMILES string. Square brackets hold non-standard residues; d marks the D form. Peptide text beside a SMILES is read from it. * marks the point of attachment. dNMeF = CN[C@H](Cc1ccccc1)C(=O)O; Cbz = O=C(OCc1ccccc1)*; Bn = c1ccc(C*)cc1

With `CC(C)C[C@@H]1NC(=O)CN(C)C(=O)[C@H](Cc2ccccc2)NC(=O)[C@H](C(C)C)NC(=O)[C@@H](C(C)C)NC1=O` (HELM PEPTIDE1{F.[Sar].L.[dV].V}$PEPTIDE1,PEPTIDE1,1:R1-5:R2$$$V2.0), the inhibition at 1 µM in test [1] was determined as 20%; in test [2] it was 18%.

As for `CC(C)C[C@@H]1NC(=O)[C@H](Cc2ccccc2)NC(=O)[C@H](CC(C)C)NC(=O)[C@@H](C(C)C)NC(=O)[C@H](CCCCNC(=O)OCc2ccccc2)NC1=O` (cyclo(FLK(Cbz)[dV]L)), the figures for the inhibition at 1 µM in test [1] and in test [2] were 16% and 3%, respectively.

Consider `CC[C@H]1NC(=O)[C@H](CC(C)C)NC(=O)[C@H](CC(C)C)NC(=O)[C@H](Cc2ccccc2)NC(=O)[C@H](CC(C)C)NC1=O` (HELM PEPTIDE1{F.L.L.[CC[C@@H](N[*:1])C(=O)[*:2]].L}$PEPTIDE1,PEPTIDE1,1:R1-5:R2$$$V2.0), for which the inhibition at 1 µM is 17% in test [1] and 20% in test [2].

For the compound `CC(C)C[C@@H]1NC(=O)[C@H](Cc2ccccc2)NC(=O)[C@H](CC(C)C)N(C)C(=O)[C@H](C(C)C)N(C)C(=O)[C@H](CC(C)C)NC1=O` (HELM PEPTIDE1{F.L.L.[meV].[meL]}$PEPTIDE1,PEPTIDE1,1:R1-5:R2$$$V2.0), the inhibition at 1 µM is 10% in test [1] and 0% in test [2].

As to `CC(C)C[C@@H]1NC(=O)[C@H](Cc2ccccc2)NC(=O)[C@@H](CC(C)C)NC(=O)[C@@H](C(C)C)NC(=O)[C@H](CC(C)C)NC1=O` (HELM PEPTIDE1{F.L.L.[dV].[dL]}$PEPTIDE1,PEPTIDE1,1:R1-5:R2$$$V2.0), the figures for the inhibition at 1 µM in test [1] and in test [2] were 34% and 17%, respectively.

Consider `CC(C)C[C@@H]1C(=O)N[C@H](CC(C)C)C(=O)N[C@H](C(C)C)C(=O)N[C@H](CC(C)C)C(=O)N[C@H](Cc2ccccc2)C(=O)N1C` (HELM PEPTIDE1{[dF].[CC(C)C[C@H](C(=O)[*:2])N(C)[*:1]].[dL].[dV].[dL]}$PEPTIDE1,PEPTIDE1,1:R1-5:R2$$$V2.0), for which the inhibition at 1 µM turned out to be 42% in test [1] and 28% in test [2].

In the case of `CC(C)C[C@@H]1NC(=O)[C@@H](C(C)C)N(C)C(=O)[C@H](CC(C)C)NC(=O)[C@@H](CC(C)C)NC(=O)[C@H](Cc2ccccc2)NC1=O` (HELM PEPTIDE1{F.[dL].L.[CC(C)[C@H](C(=O)[*:2])N(C)[*:1]].L}$PEPTIDE1,PEPTIDE1,1:R1-5:R2$$$V2.0), the inhibition at 1 µM in test [1] is 38%; in test [2], 14%.

Consider `CC(C)[C@@H]1NC(=O)[C@H](Cc2ccccc2)NC(=O)[C@H](C(C)C)NC(=O)[C@@H](COCc2ccccc2)NC(=O)[C@H](C(C)C)NC1=O` (cyclo(FVV[dS](Bn)V)), for which the inhibition at 1 µM in test [1] came to 17%; in test [2], 14%.

For `CC(C)C[C@@H]1NC(=O)[C@H](Cc2ccccc2)NC(=O)[C@@H](Cc2ccccc2)N(C)C(=O)[C@H](C(C)C)NC(=O)[C@H](CCCCNC(=O)OCc2ccccc2)NC1=O` (cyclo(FLK(Cbz)V[dNMeF])), the inhibition at 1 µM came to 38% in test [1] and 14% in test [2].

Regarding `CC[C@@H]1NC(=O)[C@H](CC(C)C)NC(=O)[C@H](CC(C)C)NC(=O)[C@H](Cc2ccccc2)NC(=O)[C@@H](CC(C)C)NC1=O` (HELM PEPTIDE1{[Abu].[dL].F.L.L}$PEPTIDE1,PEPTIDE1,1:R1-5:R2$$$V2.0), the inhibition at 1 µM in test [1] came to 13%; in test [2], 8%.

For the compound `CC(C)C[C@@H]1NC(=O)[C@H](C(C)C)NC(=O)[C@H](CC(C)C)N(C)C(=O)[C@@H](CC(C)C)NC(=O)[C@H](Cc2ccccc2)NC1=O` (HELM PEPTIDE1{F.[dL].[meL].V.L}$PEPTIDE1,PEPTIDE1,1:R1-5:R2$$$V2.0), the inhibition at 1 µM in test [1] was found to be 23%; in test [2], 30%.

As to `CC(C)C[C@@H]1NC(=O)[C@H](Cc2ccccc2)NC(=O)[C@@H](CO)NC(=O)[C@H](C(C)C)NC(=O)[C@H](CC(C)C)NC1=O` (HELM PEPTIDE1{F.L.L.V.[dS]}$PEPTIDE1,PEPTIDE1,1:R1-5:R2$$$V2.0), the results for the inhibition at 1 µM in test [1] and in test [2] were 37% and 3%, respectively.

For the compound `CC(C)C[C@@H]1NC(=O)[C@H](C(C)C)NC(=O)[C@H](CC(C)C)N(C)C(=O)[C@H](CC(C)C)NC(=O)[C@H](Cc2ccccc2)NC1=O` (HELM PEPTIDE1{F.L.[meL].V.L}$PEPTIDE1,PEPTIDE1,1:R1-5:R2$$$V2.0), the results for the inhibition at 1 µM in test [1] and in test [2] were 30% and 57%, respectively.

Consider `CC(C)C[C@@H]1NC(=O)[C@H](CC(C)C)NC(=O)[C@@H](Cc2c[nH]c3ccccc23)NC(=O)[C@H](CC(C)C)NC(=O)[C@H](C(C)C)NC1=O` (HELM PEPTIDE1{L.L.V.L.[dW]}$PEPTIDE1,PEPTIDE1,1:R1-5:R2$$$V2.0), for which the inhibition at 1 µM is 2% in test [1] and 9% in test [2].

With `CC(C)C[C@@H]1NC(=O)[C@@H](C(C)C)NC(=O)[C@H](CC(C)C)NC(=O)[C@H](CC(C)C)N(C)C(=O)[C@H](Cc2ccccc2)NC1=O` (HELM PEPTIDE1{F.[meL].L.[dV].L}$PEPTIDE1,PEPTIDE1,1:R1-5:R2$$$V2.0), the inhibition at 1 µM in test [1] worked out at 38%; in test [2], 19%.

Take `CC(C)C[C@@H]1NC(=O)[C@H](Cc2ccccc2)NC(=O)[C@H](CC(C)C)NC(=O)[C@@H](Cc2ccccc2)NC(=O)[C@H](CC(C)C)NC1=O` (HELM PEPTIDE1{F.L.L.[dF].L}$PEPTIDE1,PEPTIDE1,1:R1-5:R2$$$V2.0): the inhibition at 1 µM in test [1] and in test [2] was 11% in each case.

Regarding `CC(C)C[C@@H]1NC(=O)[C@@H](CC(C)C)NC(=O)[C@H](Cc2ccccc2)NC(=O)[C@H](CC(C)C)NC(=O)[C@@H](C(C)C)NC1=O` (HELM PEPTIDE1{F.[dL].L.[dV].L}$PEPTIDE1,PEPTIDE1,1:R1-5:R2$$$V2.0), the inhibition at 1 µM was 16% in test [1] and 20% in test [2].

With `CC(C)C[C@@H]1NC(=O)[C@H](C)NC(=O)[C@H](CC(C)C)NC(=O)[C@H](CC(C)C)NC(=O)[C@H](Cc2ccccc2)NC1=O` (HELM PEPTIDE1{A.L.F.L.L}$PEPTIDE1,PEPTIDE1,1:R1-5:R2$$$V2.0), the results for the inhibition at 1 µM in test [1] and in test [2] were 23% and 40%, respectively.

On to `CC(C)C[C@@H]1NC(=O)[C@H](Cc2ccccc2)NC(=O)[C@H](CC(C)C)NC(=O)[C@H](C(C)C)NC(=O)[C@@H](CC(C)C)NC1=O` (HELM PEPTIDE1{F.L.[dL].V.L}$PEPTIDE1,PEPTIDE1,1:R1-5:R2$$$V2.0), for which the inhibition at 1 µM in test [1] amounted to 0%; in test [2], 15%.

`CC(C)[C@@H]1NC(=O)[C@H](Cc2ccccc2)NC(=O)[C@@H](COCc2ccccc2)NC(=O)[C@H](C(C)C)NC(=O)[C@H](C(C)C)NC1=O` (cyclo(FVVV[dS](Bn))): the inhibition at 1 µM in test [1] was 25%; in test [2], 30%.

In the case of `CC(C)[C@@H]1NC(=O)[C@H](CC2CCCCC2)NC(=O)[C@H](CO)NC(=O)[C@H](Cc2ccccc2)NC(=O)[C@@H](Cc2ccccc2)N(C)C1=O` (HELM PEPTIDE1{[Cha].V.[CN([C@H](Cc1ccccc1)C(=O)[*:2])[*:1]].F.S}$PEPTIDE1,PEPTIDE1,1:R1-5:R2$$$V2.0), the inhibition at 1 µM in test [1] worked out at 34%; in test [2], 20%.

As to `CC(C)C[C@@H]1NC(=O)[C@H](C(C)C)NC(=O)[C@@H](CC(C)C)NC(=O)[C@@H](CC(C)C)NC(=O)[C@H](Cc2ccccc2)NC1=O` (HELM PEPTIDE1{F.[dL].[dL].V.L}$PEPTIDE1,PEPTIDE1,1:R1-5:R2$$$V2.0), the figures for the inhibition at 1 µM in test [1] and in test [2] were 28% and 40%, respectively.

Regarding `CC(C)C[C@@H]1NC(=O)[C@@H](Cc2ccccc2)NC(=O)[C@H](C(C)C)NC(=O)[C@@H](CC(C)C)NC(=O)[C@@H](CC(C)C)NC1=O` (HELM PEPTIDE1{L.[dL].[dL].V.[dF]}$PEPTIDE1,PEPTIDE1,1:R1-5:R2$$$V2.0), the figures for the inhibition at 1 µM in test [1] and in test [2] were 32% and 0%, respectively.

Regarding `CC(C)C[C@@H]1NC(=O)[C@H](Cc2ccccc2)NC(=O)[C@H](CC(C)C)NC(=O)[C@@H](C(C)C)N(C)C(=O)[C@H](CC(C)C)NC1=O` (HELM PEPTIDE1{F.L.L.[CC(C)[C@H](C(=O)[*:2])N(C)[*:1]].L}$PEPTIDE1,PEPTIDE1,1:R1-5:R2$$$V2.0), the inhibition at 1 µM in test [1] was determined as 19%; in test [2] it was 21%.

`CC[C@@H]1NC(=O)[C@H](CC(C)C)NC(=O)[C@H](CC(C)C)NC(=O)[C@H](Cc2ccccc2)NC(=O)[C@H](CC(C)C)NC1=O` (HELM PEPTIDE1{[Abu].L.F.L.L}$PEPTIDE1,PEPTIDE1,1:R1-5:R2$$$V2.0): the inhibition at 1 µM in test [1] turned out to be 1%; in test [2], 8%.

As to `CC(C)C[C@@H]1NC(=O)[C@H](Cc2ccccc2)NC(=O)[C@@H](Cc2ccccc2)NC(=O)[C@H](C(C)C)NC(=O)[C@H](CC(C)C)NC1=O`, the inhibition at 1 µM in test [1] amounted to 35%; in test [2], 14%.

For the compound `CC(C)C[C@@H]1NC(=O)[C@H](Cc2ccccc2)NC(=O)[C@@H](CC(C)C)N(C)C(=O)[C@@H](C(C)C)N(C)C(=O)[C@H](CC(C)C)NC1=O` (HELM PEPTIDE1{F.L.L.[CC(C)[C@H](C(=O)[*:2])N(C)[*:1]].[CC(C)C[C@H](C(=O)[*:2])N(C)[*:1]]}$PEPTIDE1,PEPTIDE1,1:R1-5:R2$$$V2.0), the inhibition at 1 µM was 30% in test [1] and 7% in test [2].

Take `CC(C)C[C@@H]1NC(=O)[C@H](Cc2ccccc2)NC(=O)[C@@H](Cc2ccccc2)N(C)C(=O)[C@H](C(C)C)NC(=O)[C@H](CCCCN)NC1=O` (HELM PEPTIDE1{F.L.K.V.[CN([C@H](Cc1ccccc1)C(=O)[*:2])[*:1]]}$PEPTIDE1,PEPTIDE1,1:R1-5:R2$$$V2.0): the inhibition at 1 µM in test [1] was determined as 30%; in test [2], 26%.

`CC(C)[C@@H]1NC(=O)[C@H](Cc2ccccc2)NC(=O)[C@@H](CO)NC(=O)[C@H](C(C)C)NC(=O)[C@H](C(C)C)NC1=O` (HELM PEPTIDE1{F.V.V.V.[dS]}$PEPTIDE1,PEPTIDE1,1:R1-5:R2$$$V2.0): the inhibition at 1 µM in test [1] turned out to be 0%; in test [2] it was 18%.
